High-throughput results (PubChem)
Rows were chosen to be rich in hits. Some 3.7% of all compounds tested hit in one or more screens of this group.
MDM2 E3 inh: blocks human Mdm2 ubiquitin ligase activity; Q00987; cell-based MDM2 ubiquitination luciferase reporter, 2 h; 0 = plate control, 100 = twice control, blank-subtracted; signal enhancement, % at 5 µM; 210,000 tested, 0.11% active; AID 1230;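 active means signal enhancement of 30% or more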;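 further: luminescence tracks abundance of the self-degrading MDM2-luciferase fusion protein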
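Assay system: mammalian cells stably expressing self-ubiquitinating, self-degrading MDM2 E3–luciferase fusion. Quantity: 2000 cells in each well. Medium: DMEM culture medium. Compound dosing: single-point 5 µM. Timing: cell settling 4 h, compound treatment 2 h, both 37 °C. Technique: luciferase luminescence. Read-out basis: percent signal gain over controls, blank-subtracted. Benchmarks: plate controls and plate blanks.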
UPR CHOP act: activators of apoptotic arm of unfolded protein response (CHOP). CHO-CHOP luciferase reporter, UPR activation, luminescence; percent of tunicamycin response over DMSO baseline. activation, % at 10 µM. 330,000 tested, 0.34% active;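 active means at 10 µM dose, activation of 40% or more, normalized to positive control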
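measured by = luciferase luminescence | assay system = CHO-CHOP cells, stable luciferase reporter of PERK-eIF2a-CHOP signalling | amount = 500 reporter cells seeded per well | timing = 6 h compound exposure at 37 °C after overnight seeding | controls = positive tunicamycin 10 µg/mL, negative DMSO alone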
UPR XBP1 act: activators of adaptive arm of unfolded protein response (XBP1); 330,000 tested, 0.33% active; CHO-XBP1 luciferase reporter, IRE1-XBP1 UPR activation, luminescence; percent of tunicamycin response, DMSO as zero; AID 463104; activation, % at 20 µM;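 active means versus positive control, 20 µM dose yields 30% or more activation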
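incubation = overnight seeding at 37 °C, 6 h compound treatment at 37 °C | assay system = CHO-XBP1 cells stably carrying IRE1-XBP1-driven luciferase reporter | input = 1000 cells per well | detection = luciferase luminescence | dosing = single point, 20 µM final compound, 1% DMSO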
Dynein transport: dynein cargo transport inhibition; 3617.4 mouse cells, GR-EGFP nuclear translocation imaging; test concentration mostly 20 µM; stimulated with dexamethasone, 1 µM; hits give low values; z-score, hits read low; 220,000 tested, 0.47% active; AID 1381;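 active means plate z-score of nuclear minus cytoplasmic receptor signal below a set negative limit, without overly bright fluorescence or cell loss, cut at about -3.5 in these data, passing the limit was not always enough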;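 further: z-score of nuclear minus cytoplasmic ring GR-EGFP intensity difference per well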
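Medium: Induction medium lacking tetracycline, stripped serum | Probe or stimulus: 1.0 µM final dexamethasone stimulus | Schedule: 48 h induction, then 1 h compound, then 30 min agonist, 37 °C | Signal: Automated 10x imaging of fixed Hoechst-stained cells | Evaluation: Per-cell GR-EGFP intensity, nucleus versus surrounding cytoplasmic ring, well-averaged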
B2AR ag: human beta-2 adrenergic receptor agonism by FAP; Am2.2-beta2AR cells, FAP receptor internalization, flow cytometry; 340,000 tested, 0.43% active; AID 504454; response, % (test concentration not listed); P07550;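 active means response above a set limit, near 3 SD of response in nonfluorescent compounds, cut at about 42% in these data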
Mdm2 MdmX PPI: disrupts the human Mdm2-MdmX interaction. O15151+Q00987. SaOS-2 split-luciferase Mdm2/MdmX complementation, luminescence. inhibition, % at 8 µM. 330,000 tested, 3% active. AID 485346;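 active means inhibition of at least 50% at 8 µM in the primary screen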
Target sequence (O15151 whole entry, looked up): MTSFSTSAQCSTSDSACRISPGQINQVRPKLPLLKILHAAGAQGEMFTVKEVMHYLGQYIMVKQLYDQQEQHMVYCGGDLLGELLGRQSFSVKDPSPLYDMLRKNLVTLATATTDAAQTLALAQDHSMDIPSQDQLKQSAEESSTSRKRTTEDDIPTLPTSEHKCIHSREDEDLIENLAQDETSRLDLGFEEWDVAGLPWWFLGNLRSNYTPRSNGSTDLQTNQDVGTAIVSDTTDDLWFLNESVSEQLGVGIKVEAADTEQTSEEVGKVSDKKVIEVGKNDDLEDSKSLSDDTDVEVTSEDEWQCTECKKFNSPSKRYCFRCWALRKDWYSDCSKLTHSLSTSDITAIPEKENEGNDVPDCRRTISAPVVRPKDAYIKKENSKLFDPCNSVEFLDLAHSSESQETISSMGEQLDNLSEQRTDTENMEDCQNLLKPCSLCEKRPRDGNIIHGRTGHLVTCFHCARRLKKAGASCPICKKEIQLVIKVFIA
Target sequence (Q00987 whole entry, looked up): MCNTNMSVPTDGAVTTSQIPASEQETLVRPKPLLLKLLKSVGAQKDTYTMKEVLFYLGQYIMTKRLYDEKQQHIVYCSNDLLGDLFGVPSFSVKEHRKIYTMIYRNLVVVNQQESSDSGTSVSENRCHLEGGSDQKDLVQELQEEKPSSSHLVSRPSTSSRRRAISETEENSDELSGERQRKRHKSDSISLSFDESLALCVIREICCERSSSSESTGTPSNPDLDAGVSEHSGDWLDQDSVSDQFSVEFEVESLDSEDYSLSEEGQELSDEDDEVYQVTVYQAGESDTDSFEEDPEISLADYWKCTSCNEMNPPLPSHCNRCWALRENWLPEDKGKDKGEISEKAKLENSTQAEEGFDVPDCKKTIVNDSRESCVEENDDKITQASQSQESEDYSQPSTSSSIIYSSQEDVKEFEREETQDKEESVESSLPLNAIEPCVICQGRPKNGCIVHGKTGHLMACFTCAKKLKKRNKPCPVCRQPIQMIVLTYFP
Mdm2 MdmX conf: human Mdm2/MdmX binding inhibition, confirmed | shares compounds with Mdm2 MdmX PPI | luminescent assay | inhibition, % at 8 µM | 10,000 tested, 55% active | AID 489028; in the data active means inhibition above about 40%
FLuc counter: counter-screen for Mdm2/MdmX inhibitors: full-length luciferase; inhibition, % at 8 µM; shares compounds with Mdm2 MdmX PPI; SaOS-2 full-length luciferase counterscreen, luminescence; 6,200 tested, 77% active;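 active means mean inhibition at 8 µM reaching about 37%, which flags the compound as non-specific, limit read from the data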;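 further: p53-null SaOS-2 cells with luciferase driven by a doxycycline-inducible promoter; compound on cells about two nights before reading with doxycycline added after day one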
Hits are given with their value; - = inactive; . = no result shown; ! = not confirmed by another sample.

SMILES | MDM2 E3 inh | UPR CHOP act | UPR XBP1 act | Dynein transport | B2AR ag | Mdm2 MdmX PPI | Mdm2 MdmX conf | FLuc counter
CCOC(=O)C1C(=O)NC(C(=O)OCC)(C(=O)OCC)C1C(C)CC (centres undefined) | . | . | . | . | - | . | . | .
CCOC(=O)c1csc(N)c1-c1ccc([N+](=O)[O-])cc1 | - | - | - | - | - | - | . | .
O=C(Nc1ccccc1)Nc1nnc(Cc2ccc([N+](=O)[O-])cc2)s1 | - | - | - | - | - | 65.9 | - | .
COc1cc(CC(=O)OCC(=O)NCc2ccco2)cc(OC)c1OC | . | - | - | . | - | - | . | .
O=C(NCc1cccs1)c1ccncc1 | - | - | - | - | - | - | . | .
COC(=O)c1sc(N)c(C(=O)OC)c1COC(=O)[C@@H](NS(=O)(=O)c1cccc(Cl)c1)C(C)C | - | - | - | - | - | 54 | - | .
CS(=O)(=O)c1ccccc1C(=O)Nc1cccc(-c2nc3ccccc3o2)c1 | . | - | - | . | - | - | . | .
C=CCc1cccc(/C=N/NC(=O)CNc2ccccc2OC)c1O | - | - | - | - | - | 69 | 55 | -
O=C(c1ccccc1)C(Nc1cccc([N+](=O)[O-])c1)c1ccccc1 (centres undefined) | . | . | . | . | - | . | . | .
O=C(NCC(c1ccccc1)N1CCCC1)C1CCN(C(=O)Nc2ccccc2)CC1 (centres undefined) | . | - | - | . | - | - | . | .
Cc1ccc(-n2nc3c([n+]2[O-])CCc2c-3no[n+]2[O-])cc1 | - | - | - | - | - | 52.9 | - | .
CCOC(=O)c1c(NC(=O)CN2CCCCC2)sc(CN(C)C)c1-c1ccccc1 | - | - | - | - | - | - | . | .
Cc1ccc(O)c(N=Nc2nccs2)c1 | . | - | - | . | - | 75 | 64 | -
COc1ccc(-n2nnnc2S(=O)(=O)CC(=O)N2CCCCC2)cc1 | - | - | - | -3.9 | - | 97 | 96 | -
CCCCC(=O)Nc1ccc2c3c(cccc13)C(=O)N2CC | - | - | - | - | - | 55 | - | 59
O=C(Nc1ccc(NC(=O)C2CCCCC2)nc1)c1cccc(F)c1 | . | - | - | . | - | - | . | .
O=[N+]([O-])c1ccc(Sc2cccc3cccnc23)c2cccnc12 | - | - | - | - | - | 65.4 | 56.4 | 50.0
O=C(/C=C/c1ccccc1)c1ccc2c(c1)OCO2 | - | - | - | - | - | - | . | .
CC(C)=CCc1c(O)cc2oc3c(CC=C(C)C)c(O)c(O)c(CC=C(C)C)c3c(=O)c2c1O | - | - | - | - | - | 100.1 | 42.6 | 47.0
COC(=O)C1=C(C)NC2=C(C(=O)CCC2)C1c1ccc(-c2ccsc2C(=O)OC)o1 (centres undefined) | - | - | - | - | - | - | . | .
Cc1ccc(-c2nn(-c3ccccc3)cc2/C=N/NC(=O)c2ccc(Br)o2)cc1 | - | - | - | - | - | 83 | - | .
CC[C@H](C)C(=O)O[C@H]1C[C@@H](C)C=C2C=C[C@H](C)[C@H](CC[C@@H]3C[C@@H](O)CC(=O)O3)[C@H]21 | . | - | - | - | - | 53! | - | .
O=C(Cc1ccc(N2CCNC2=O)cc1)N1CCCC(Nc2ccc(F)c(F)c2)C1 (centres undefined) | . | - | - | . | - | 54 | 75 | 56
CC(C)(C)c1nc2ccccc2c2nnc(SCC(=O)Nc3nccs3)n12 | - | - | - | - | - | 67.8 | 59.5 | 50.2
O=C(Cn1ccc(NC(=O)OCc2ccccc2)nc1=O)NCc1nc2ccccc2[nH]1 | . | - | - | . | - | - | . | .
SMILES | MDM2 E3 inh | UPR CHOP act | UPR XBP1 act | Dynein transport | B2AR ag | Mdm2 MdmX PPI | Mdm2 MdmX conf | FLuc counter
CCCCNC(=O)N1CCCN(c2ccc(C#N)cn2)CC1 | . | - | - | . | - | - | . | .
Cc1cc(C(=O)CSc2nnc(-c3ccc(F)cc3)o2)c(C)n1CC1COc2ccccc2O1 (centres undefined) | - | - | - | - | - | 61.8 | - | .
Cc1cc(-c2ccc(N=Nc3c(S(=O)(=O)O)cc4cc(S(=O)(=O)O)cc(N)c4c3O)c(C)c2)ccc1N=Nc1c(S(=O)(=O)O)cc2cc(S(=O)(=O)O)cc(N)c2c1O | . | - | - | . | . | 62 | 57 | 48
Cc1cc(C)c2cc(C)c(SCC(=O)NCc3ccco3)nc2c1 | - | - | - | - | - | - | . | .
Cc1onc(-c2ccccc2)c1C(=O)OCCOc1cccc(Cl)c1 | . | - | - | . | - | 52 | 62 | 64
COc1cc(-c2nc3cnccn3c2Nc2ccc(C)cc2)ccc1O | - | - | - | - | - | 69 | - | .
CCN(CC)S(=O)(=O)c1cc(NC(=O)c2cc(-c3ccccn3)nc3ccccc23)ccc1C | - | - | - | - | - | 52 | - | .
